Data set [1] addresses T1, Protein lin-28 homolog A (Homo sapiens) (UniProt Q9H9Z2).
T1 sequence (whole entry): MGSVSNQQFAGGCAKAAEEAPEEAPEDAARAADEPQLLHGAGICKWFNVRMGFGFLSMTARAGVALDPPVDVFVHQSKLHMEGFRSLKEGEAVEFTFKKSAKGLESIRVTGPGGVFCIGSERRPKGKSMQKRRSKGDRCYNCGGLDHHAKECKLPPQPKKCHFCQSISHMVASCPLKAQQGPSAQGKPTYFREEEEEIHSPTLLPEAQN
The experiment in a line: Inhibition of Lin28a in human PA1 cells assessed as reduction in Lin28 expression at 10 uM after 24 hrs by Western blot analysis. The class given is cell-based. In a few lines:
(§1)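 Endogenous let-7 target proteins (HMGA2, IMP1, Ras, Lin28a) detected by Western blot in JAR or PA-1 cells after 24 h compound treatment.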
In general terms: Immunoblotting shows a protein as a band on a membrane.

Data set [2] concerns JAR. The experiment in a line: Inhibition of sphere formation in human JAR cells at 10 uM after 24 hrs by WST assay. The class given is functional, cell-based. In a few lines:
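JAR cells are pretreated with compound for 24 h, dissociated to single cells, and equal numbers of viable cells are cultured in sphere-forming media for 12 days. Sphere formation is quantified by WST assay. Three biological replicates, standard deviation, paired two-tailed t test.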

The target in data set [3] is T2, Protein lin-28 homolog A (Homo sapiens, UniProt Q9H9Z2).
T2 sequence (Q9H9Z2 whole entry): T1 sequence (whole entry)
The data set can be described thus: Inhibition of Cy5-preE-let-7g binding to recombinant human N-terminal His6-tagged Lin28a expressed in Escherichia coli Rosetta2 (DE3) pLysS measured after 30 to 60 mins by electrophoretic mobility shift assay. In general terms: Mobility shift assays separate free from complexed probe on a gel.

In the next data set the test system is C2C12. The data set can be described thus: Cytotoxicity against mouse C2C12 cells at 10 uM after 24 hrs by WST assay. The class given is cell-based. As to conditions: c2c12, 24 h.
Data set [4] has as its target T3, Protein lin-28 homolog A/B (Homo sapiens) (UniProt Q6ZN17+Q9H9Z2). The experiment in a line: Inhibition of Lin28a/Lin28b in human JAR cells assessed as increase in mature let-7d level after 20 hrs by TRIzol dye based qRT-PCR analysis. The class given is cell-based. In a few lines:
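JAR cells (express Lin28a and Lin28b) exposed to compound for 20 h; miRNA levels quantified with U6 snRNA as endogenous control; three or more biological replicates, standard deviation, paired two-tailed t test.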
(In general: Quantitative PCR measures a nucleic acid by following its amplification.)

For data set [5], the target named is T3, Protein lin-28 homolog A/B (Homo sapiens). The data set can be described thus: Inhibition of Lin28a/Lin28b in human paclitaxel-resistant JAR cells assessed as reduction in IMP1 expression at 10 uM measured after 24 hrs by Western blot analysis.
For data set [6] the target is unchanged. The experiment in a line: Inhibition of Lin28a/Lin28b in human JAR cells assessed as reduction in IMP1 expression at 5 to 10 uM after 24 hrs by Western blot analysis. It counts as cell-based. In a few lines:
as §1

In data set [7] the test system is PA-1. The data set can be described thus: Increase in mature let-7d level in Lin28a CRISPR-Cas9 knockout human PA1 cells at 10 uM after 20 hrs by qRT-PCR analysis. The class given is functional, cell-based. A digest of the protocol: (§2)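 PA-1 cells with Lin28a fully knocked out by CRISPR/Cas9 editing (clonal lines) treated for 20 h; let-7 levels normalized to U6 snRNA; 2 technical replicates.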

Data set [8] concerns the target T3, Protein lin-28 homolog A/B (Homo sapiens). The experiment in a line: Inhibition of Lin28a/Lin28b in human JAR cells assessed as reduction in Lin28a expression at 5 to 10 uM after 24 hrs by Western blot analysis. It counts as cell-based. A digest of the protocol:
as §1

In data set [9] the target is T4, Protein lin-28 homolog B (Homo sapiens) (UniProt Q6ZN17).
T4 sequence (whole entry): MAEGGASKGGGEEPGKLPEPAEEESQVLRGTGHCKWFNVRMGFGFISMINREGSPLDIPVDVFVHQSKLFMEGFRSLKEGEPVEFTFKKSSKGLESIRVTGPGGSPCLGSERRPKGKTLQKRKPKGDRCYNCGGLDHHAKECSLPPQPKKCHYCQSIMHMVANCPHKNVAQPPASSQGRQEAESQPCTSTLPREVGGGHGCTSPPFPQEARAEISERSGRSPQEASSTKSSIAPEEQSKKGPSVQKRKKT
The data set can be described thus: Inhibition of biotinylated-preE-let-7g binding to Lin28b in human JAR cells by pull down assay. The class given is cell-based. A digest of the protocol: (§3)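 5′-Biotinylated preE-let-7g is immobilized on streptavidin beads and incubated with proteome from JAR human choriocarcinoma cells, which express Lin28a and Lin28b. Test compound is present during binding, and target engagement is judged by the proteins pulled down.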

The subject of data set [10] is JAR. The data set can be described thus: Cytotoxicity against human JAR cells after 24 hrs by WST assay. It counts as functional, cell-based.
The target of data set [11] is T1, Protein lin-28 homolog A (Homo sapiens). The data set can be described thus: Binding affinity to recombinant human N-terminal His6-tagged Lin28a zinc knuckle domain expressed in Escherichia coli Rosetta2 (DE3) pLysS at 0.625 to 10 uM by surface plasmon resonance analysis.
The target is the same in data set [12]. The data set can be described thus: Inhibition of Lin28a in human PA1 cells assessed as reduction in Ras expression at 10 uM after 24 hrs by Western blot analysis. It counts as cell-based. A digest of the protocol:
as §1

Data set [13] has the same target. The experiment in a line: Binding affinity to recombinant human N-terminal His6-tagged Lin28a cold shock domain expressed in Escherichia coli Rosetta2 (DE3) pLysS at 0.625 to 10 uM by surface plasmon resonance analysis.
For data set [14], the target named is T3, Protein lin-28 homolog A/B (Homo sapiens). The data set can be described thus: Inhibition of Lin28a/Lin28b in human JAR cells assessed as reduction in HMGA2 expression at 5 to 10 uM after 24 hrs by Western blot analysis. It counts as cell-based. In a few lines:
as §1

Data set [15] has as its target T1, Protein lin-28 homolog A (Homo sapiens). The data set can be described thus: Inhibition of Lin28a in human PA1 cells assessed as reduction in IMP1 expression at 10 uM after 24 hrs by Western blot analysis. It counts as cell-based. A digest of the protocol:
as §1

In data set [16] the target is T2, Protein lin-28 homolog A. The data set can be described thus: Binding affinity to recombinant human N-terminal His6-tagged Lin28a expressed in Escherichia coli Rosetta2 (DE3) pLysS by surface plasmon resonance analysis. A digest of the protocol: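 Surface plasmon resonance detecting direct binding of analyte to immobilized Lin28a, run at concentrations from 0.31 to 10 μM; binding read as a dose–response curve and Rmax calculated.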

Data set [17] addresses Heterogeneous nuclear ribonucleoprotein A1 (Homo sapiens) (UniProt P09651). The experiment in a line: Inhibition of biotinylated-preE-let-7g binding to hnRNPA1 in human JAR cells by pull down assay. The class given is cell-based. In a few lines: as §3
For data set [18], the target named is Endoribonuclease Dicer (Homo sapiens) (UniProt Q9UPY3). The experiment in a line: Inhibition of recombinant FLAG-tagged human dicer expressed in HEK293 cells assessed as reduction in pre-let-7g microRNA maturation at 5 to 10 uM after 40 mins by SYBR green2 dye based fluorescence assay. It counts as cell-based.
Chain of Endoribonuclease Dicer (Homo sapiens) (Q9UPY3 whole entry): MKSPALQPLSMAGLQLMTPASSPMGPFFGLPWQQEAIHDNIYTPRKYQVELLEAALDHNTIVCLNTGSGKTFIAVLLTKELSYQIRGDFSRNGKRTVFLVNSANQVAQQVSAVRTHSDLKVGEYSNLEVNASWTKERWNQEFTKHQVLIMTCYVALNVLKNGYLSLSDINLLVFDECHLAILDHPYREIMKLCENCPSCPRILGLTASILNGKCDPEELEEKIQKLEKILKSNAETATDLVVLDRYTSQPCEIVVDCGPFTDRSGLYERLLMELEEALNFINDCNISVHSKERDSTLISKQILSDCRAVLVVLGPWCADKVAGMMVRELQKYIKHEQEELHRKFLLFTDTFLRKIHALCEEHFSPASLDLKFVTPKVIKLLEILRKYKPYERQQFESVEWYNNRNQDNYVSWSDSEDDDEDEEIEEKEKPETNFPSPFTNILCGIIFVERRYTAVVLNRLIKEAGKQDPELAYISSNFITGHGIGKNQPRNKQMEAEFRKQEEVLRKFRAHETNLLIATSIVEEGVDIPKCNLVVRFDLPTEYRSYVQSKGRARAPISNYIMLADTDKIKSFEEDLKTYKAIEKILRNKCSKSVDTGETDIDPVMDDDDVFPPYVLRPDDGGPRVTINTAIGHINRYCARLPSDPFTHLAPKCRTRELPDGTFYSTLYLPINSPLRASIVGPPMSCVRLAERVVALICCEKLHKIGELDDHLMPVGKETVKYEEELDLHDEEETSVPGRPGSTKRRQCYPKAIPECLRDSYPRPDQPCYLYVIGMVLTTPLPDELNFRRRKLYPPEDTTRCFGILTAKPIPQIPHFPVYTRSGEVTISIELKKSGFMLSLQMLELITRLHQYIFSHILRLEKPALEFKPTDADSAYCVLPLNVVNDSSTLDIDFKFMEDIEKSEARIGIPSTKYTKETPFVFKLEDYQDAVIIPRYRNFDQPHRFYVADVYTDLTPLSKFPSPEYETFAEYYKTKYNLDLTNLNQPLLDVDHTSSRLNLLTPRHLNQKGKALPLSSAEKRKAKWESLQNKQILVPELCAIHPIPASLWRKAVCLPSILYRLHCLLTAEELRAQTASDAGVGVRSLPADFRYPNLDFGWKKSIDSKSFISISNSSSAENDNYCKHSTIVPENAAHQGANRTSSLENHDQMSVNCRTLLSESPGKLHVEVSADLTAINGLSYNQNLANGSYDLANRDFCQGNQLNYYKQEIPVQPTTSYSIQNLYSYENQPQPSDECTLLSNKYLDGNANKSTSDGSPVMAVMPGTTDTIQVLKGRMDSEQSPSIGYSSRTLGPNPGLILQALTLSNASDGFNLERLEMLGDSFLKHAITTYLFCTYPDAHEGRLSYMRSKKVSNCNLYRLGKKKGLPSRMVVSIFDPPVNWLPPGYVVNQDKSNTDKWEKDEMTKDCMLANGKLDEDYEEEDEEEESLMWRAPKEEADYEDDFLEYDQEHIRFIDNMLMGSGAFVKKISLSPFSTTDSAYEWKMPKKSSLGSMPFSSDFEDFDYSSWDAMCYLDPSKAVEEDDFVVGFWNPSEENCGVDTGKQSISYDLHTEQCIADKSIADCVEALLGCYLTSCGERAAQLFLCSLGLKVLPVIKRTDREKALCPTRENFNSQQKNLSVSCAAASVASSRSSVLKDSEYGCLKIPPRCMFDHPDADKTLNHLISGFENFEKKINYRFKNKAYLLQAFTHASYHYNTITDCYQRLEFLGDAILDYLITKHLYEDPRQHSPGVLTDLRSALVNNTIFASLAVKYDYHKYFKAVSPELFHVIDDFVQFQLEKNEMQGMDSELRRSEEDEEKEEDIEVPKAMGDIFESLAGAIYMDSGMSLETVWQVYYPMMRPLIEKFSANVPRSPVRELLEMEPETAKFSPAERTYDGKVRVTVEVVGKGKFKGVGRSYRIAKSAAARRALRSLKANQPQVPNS
Data set [19] concerns the target T1, Protein lin-28 homolog A (Homo sapiens). The experiment in a line: Inhibition of Lin28a in human PA1 cells assessed as increase in mature let-7d level at 10 uM after 20 hrs by TRIzol dye based qRT-PCR analysis. The class given is cell-based. In a few lines:
(§4)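 PA-1 ovarian teratocarcinoma cells (express Lin28a) treated for 20 h; let-7 quantified relative to U6 snRNA; 4 biological replicates, standard deviation, paired two-tailed t test.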

The target is the same in data set [20]. The experiment in a line: Inhibition of Lin28a in human PA1 cells assessed as increase in mature let-7g level at 10 uM after 20 hrs by TRIzol dye based qRT-PCR analysis. It counts as cell-based. A digest of the protocol: as §4
In data set [21] the test system is JAR. The experiment in a line: Increase in mature let-7d level in Lin28a/b knockdown human JAR cells at 10 uM after 20 hrs by qRT-PCR analysis. The class given is functional, cell-based. A digest of the protocol:
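Lin28 knocked-down JAR cells treated for 20 h; let-7 levels measured against U6 snRNA endogenous control; 2 biological replicates.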

The test system of data set [22] is PA-1. The data set can be described thus: Increase in mature let-7i level in Lin28a CRISPR-Cas9 knockout human PA1 cells at 10 uM after 20 hrs by qRT-PCR analysis. It counts as functional, cell-based. A digest of the protocol:
as §2

The structures appear in SMILES notation. Activity calls are given as the source filed them. The rule behind the calls is not given here.

One may read the IC50 as the midpoint of a concentration-inhibition curve. As a reminder, the Kd is the equilibrium constant for the complex coming apart.

Chain of Heterogeneous nuclear ribonucleoprotein A1 (Homo sapiens) (P09651 whole entry): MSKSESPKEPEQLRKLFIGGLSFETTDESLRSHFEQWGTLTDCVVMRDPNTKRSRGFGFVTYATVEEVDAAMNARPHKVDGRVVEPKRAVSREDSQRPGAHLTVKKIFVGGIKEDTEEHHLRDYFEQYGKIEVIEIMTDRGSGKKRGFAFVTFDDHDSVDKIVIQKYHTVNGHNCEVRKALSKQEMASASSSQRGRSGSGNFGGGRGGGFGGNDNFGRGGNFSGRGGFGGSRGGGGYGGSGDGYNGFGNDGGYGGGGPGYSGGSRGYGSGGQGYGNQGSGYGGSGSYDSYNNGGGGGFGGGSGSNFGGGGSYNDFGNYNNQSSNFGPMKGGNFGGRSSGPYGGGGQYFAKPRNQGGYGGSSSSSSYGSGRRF

As to `NC(=O)c1c(Nc2ccc(Cl)cc2Cl)[nH]c2c(Cl)ccc(Cl)c2c1=O`, the inhibition result (in [1]; with JAR [2]; in data set [5]; in data set [6]; in data set [8]; in data set [12]) was “Active” throughout. For the same molecule, the inhibition result in data set [14], in data set [15], in [19] and in [20] was “Active” in each case. The concentration for half-maximal inhibition (IC50) at Protein lin-28 homolog A [3] worked out at 4.8 µM. For the same molecule, the Activity result in the data set with C2C12 is listed as “Toxic”. Moreover, the inhibition result in data set [4] and in data set [9] was “Dose-dependent effect” in each case. Further, the outcome (with PA-1 [7]; in [11]; in the data set with JAR [21]; in the data set with PA-1 [22]) was inactive. In addition, the outcome (with JAR [10]; in data set [13]) was Active. Besides, the Kd at Protein lin-28 homolog A [16] is 5.9 µM. For the same molecule, the inhibition entry in [17] and in [18] was “inactive” throughout.

For the origin of these results see ChEMBL document CHEMBL4325922, “Restoring Let-7 microRNA Biogenesis Using a Small-Molecule Inhibitor of the Protein-RNA Interaction” (ACS Med Chem Lett, 2018).
